Experimental data published in ChEMBL document CHEMBL4038313, “Expanding the Antiviral Spectrum of 3-Fluoro-2-(phosphonomethoxy)propyl Acyclic Nucleoside Phosphonates: Diamyl Aspartate Amidate Prodrugs” (J Med Chem, 2017).

Key:
[1] = Stability of the compound in buffer of pH 1 at 2 mg after 6 hrs by 31P NMR spectroscopy; type: physicochemical; conditions: pH 1, 6 h
In short: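 2.0 mg compound in 0.2 mL acetone-d6 plus 0.3 mL pH 1 buffer (equal parts 0.2 M HCl and 0.2 M KCl). In situ 31P NMR (202 MHz) at 37 °C, spectra every 30 min over 14 h.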

[2] = Cytotoxic activity against HEL cells assessed as alteration of cell morphology after 3 days by microscopic method; type: cell-based; conditions: human
In short: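 HEL cells with compound; MCC is the lowest concentration giving microscopically detectable alteration of cell morphology.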

[3] = tested on: Human immunodeficiency virus 1; experiment: Antiviral activity against CXCR4-tropic HIV-1 NL4-3 infected in human TZM-bl cells assessed as inhibition of virus-induced cytopathic effect preincubated with cells for 30 mins followed by viral infection measured after 48 hrs in presence of p-24 HIV-1 Ag by luciferase reporter gene assay; type: functional, cell-based; conditions: Human immunodeficiency virus 1, NL4-3, TZM-bl
In short: (§1)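 TZM-bl cells, 1 × 10^4 per well in DMEM with 10% FBS and 10 mM […], incubated 30 min at 37 °C with compound. Then HIV-1 NL4.3 (X4) or BaL (R5) added at 100 pg p24 Ag per well. After 48 h, cells lysed with luciferase substrate. Tat-induced luminescence read after 10 min dark incubation as a measure of replication.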

[4] = tested on: Human alphaherpesvirus 3; experiment: Antiviral activity against thymidine kinase expressing Varicella-Zoster virus Oka strain assessed as inhibition of plaque formation; type: functional; conditions: Human alphaherpesvirus 3, strain Oka vaccine
In short: (§2)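 HEL fibroblast monolayers inoculated with 100 CCID50 HCMV (AD-169, Davis) or 20 PFU VZV (TK+ Oka, TK− 07-1). Adsorbed 1–2 h, inoculum removed, then incubated with compound dilutions. HCMV cytopathicity or VZV plaques scored once untreated infected controls reached completion. EC50 is 50% reduction. SI is CC50/EC50, and the potency ratio is the ratio of EC50s.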

[5] = Selectivity index, ratio of CC50 for HepG2.2.15 cells to EC50 for HBV ayw1 infected in human HepG2(2.2.15) cells assessed as reduction in viral replication by measuring extracellular viral DNA copy
In short: (§3)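 HepG2.2.15 cells (two copies of HBV ayw1 genome), 1.5 × 10^4/well in DMEM with 2% FBS and 380 μg/mL G418. After 16–24 h, compound added in triplicate, medium with compound renewed at day 3. Supernatant collected at day 6, Pronase-treated, and extracellular HBV DNA measured by TaqMan qPCR (precore/core) against an HBV DNA standard curve. EC50/EC90 derived; CC50 by MTS uptake.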

[6] = tested on: Human betaherpesvirus 5; experiment: Antiviral activity against HCMV Davis strain infected in HEL cells assessed as inhibition of virus-induced cytopathic effect; type: functional, cell-based; conditions: Human betaherpesvirus 5, Davis; in short: as §2
[7] = Cytotoxicity against human TZM-bl cells assessed as cell viability by tetrazolium dye assay; type: cell-based
[8] = Stability of the compound in phosphate buffer of pH 8 at 1 mg after 2 hrs by 31P NMR spectroscopy; type: physicochemical; conditions: pH 8, 2 h
In short: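 1 mg compound in 0.2 mL acetone-d6 plus 0.3 mL pH 8 buffer (0.1 M Na2HPO4 adjusted with 0.1 M HCl). In situ 31P NMR (202 MHz) at 37 °C, spectra every 30 min over 14 h.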

[9] = tested on: Human immunodeficiency virus 1; experiment: Antiviral activity against CCR5 tropic HIV1 BaL infected in human TZM-bl cells assessed as inhibition of virus-induced cytopathic effect preincubated with cells for 30 mins followed by viral infection measured after 48 hrs in presence of p-24 HIV-1 Ag by luciferase reporter gene assay; type: functional, cell-based; conditions: Human immunodeficiency virus 1, BaL; in short: as §1
[10] = Selectivity index, ratio of CC50 for human TZM-bl cells to EC50 for CXCR4-tropic HIV-1 NL4-3 infected in human TZM-bl cells; type: toxicity, cell-based; conditions: read-out: Ratio CC50/EC50
[11] = tested on: Human alphaherpesvirus 3; experiment: Antiviral activity against thymidine kinase deficient Varicella-Zoster virus 07-1 infected in HEL cells assessed as inhibition of plaque formation; type: functional, cell-based; conditions: Human alphaherpesvirus 3, 07-1, HEL; in short: as §2
[12] = tested on: Hepatitis B virus; experiment: Antiviral activity against HBV ayw1 infected in human HepG2(2.2.15) cells assessed as reduction in viral replication by measuring extracellular viral DNA copy number after 6 days by real-time qPCR method; type: functional, cell-based; conditions: ayw1, HepG2 2.2.15, 144 h; in short: as §3
[13] = tested on: Human betaherpesvirus 5; experiment: Antiviral activity against Human cytomegalovirus AD169 infected in HEL cells assessed as inhibition of virus-induced cytopathic effect; type: functional, cell-based; conditions: Human betaherpesvirus 5, AD169, HEL; in short: as §2
[14] = Cytotoxicity against human HepG2.2.15 cells assessed as cell viability by tetrazolium dye uptake assay; type: cell-based, HepG2 2.2.15
In short: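 HepG2.2.15 cells (two integrated copies of HBV ayw1 genome) were seeded at 1.5 × 10^4 cells/well in DMEM with 2% FBS, 380 μg/mL G418, glutamine, antibiotics and nonessential amino acids. After 16−24 h, medium with various compound concentrations was added in triplicate and renewed on day 3. After 6 days of treatment, viability was read by MTS uptake and CC50 was calculated.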

[15] = Selectivity index, ratio of CC50 for human TZM-bl cells to EC50 for CCR5 tropic HIV1 BaL infected in human TZM-bl cells; type: toxicity, cell-based; conditions: read-out: Ratio CC50/EC50
[16] = tested on: Hepatitis B virus; experiment: Antiviral activity against HBV infected in human HepG2(2.2.15) cells assessed as decrease in extracellular HBV DNA levels after 12 days by dot blot analysis; type: functional, cell-based; conditions: HepG2 2.2.15, 288 h
[17] = tested on: Human immunodeficiency virus 2; experiment: Antiviral activity against HIV-2 infected in human MT4 cells measured on day 5 post-infection by trypan blue dye staining-based method; type: functional, cell-based; conditions: Human immunodeficiency virus 2, MT4, 120 h
[18] = tested on: Human immunodeficiency virus 1; experiment: Antiviral activity against HIV-1 infected in human MT4 cells measured on day 5 post-infection by trypan blue dye staining-based method; type: functional, cell-based; conditions: Human immunodeficiency virus 1, MT4, 120 h
[19] = Selectivity index, ratio of CC50 for human PHA-stimulated PBMCs to IC50 for CCR5 tropic HIV1 BaL infected in human PHA-stimulated PBMC
[20] = Cytotoxicity against human PHA-stimulated PBMC assessed as cell viability by tetrazolium dye assay; type: cell-based
[21] = Selectivity index, ratio of CC50 for human PHA-stimulated PBMC to IC50 for CXCR4-tropic HIV-1 NL4-3 infected in human PHA-stimulated PBMC
[22] = tested on: Human immunodeficiency virus 1; experiment: (§4) Antiviral activity against CXCR4-tropic HIV-1 NL4-3 infected in human PHA-stimulated PBMC assessed as inhibition of viral replication by measuring reduction in p24 antigen production preincubated with cells for 30 mins followed by viral infection measured on day 10 post infection in presence of IL-2 by ELISA; type: functional; conditions: Human immunodeficiency virus 1, NL4-3
In short: (§5)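 PBMCs stimulated with 2 μg/mL PHA for 3 days at 37 °C, then 5 × 10^5 cells/ml preincubated 30 min at 37 °C with serial compound dilutions plus 2 ng/mL IL-2. Infected with 1500 pg/well HIV-1 BaL or 500 pg/well other isolates. IL-2 re-added on days 3 and 6. Supernatant p24 Ag measured by ELISA at day 10. EC50 is 50% inhibition of replication.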

[23] = tested on: Human immunodeficiency virus 1; experiment: as §4, with “CCR5 tropic HIV1 BaL” for “CXCR4-tropic HIV-1 NL4-3”; type: functional; conditions: Human immunodeficiency virus 1, BaL; in short: as §5

SMILES	MCC at 72 h [2]	EC50 [3]	EC50 [4]	Ratio CC50/EC50 [5]	EC50 [6]	CC50 [7]	EC50 [9]	selectivity ratio [10]	EC50 [11]	EC50 [12]	EC90 [12]	EC50 [13]	CC50 [14]	selectivity ratio [15]	also measured
CCCCCOC(=O)C[C@H](NP(=O)(CO[C@H](CF)Cn1cc(C)c(=O)[nH]c1=O)Oc1ccccc1)C(=O)OCCCCC (stereo partly drawn)	159 µM	> 43.4 µM	19.7 µM	<1	> 31.9 µM	43.4 µM	> 43.4 µM	< 1	23.1 µM	42.4 µM	> 100 µM	> 31.9 µM	33.5 µM	< 1	Stability [1]: Unstable; Stability [8]: Unstable
Nc1ncnc2c1ncn2C[C@@H](CF)OCP(=O)(O)O	> 328 µM	5.95 µM	98 µM	>61	> 328 µM	> 100 µM	6.47 µM	> 17	131 µM	> 1.65 µM	> 100 µM	> 328 µM	> 100 µM	> 15	EC50 [16]: 1.2 µM; EC50 [17]: 8 µM; EC50 [18]: 8 µM; Ratio CC50/IC50 [19]: 27; CC50 [20]: > 100 µM; Ratio CC50/IC50 [21]: 84; IC50 [22]: 1.19 µM; IC50 [23]: 3.73 µM
